Data: ChEMBL document CHEMBL1122203, “Potential tumor- or organ-imaging agents. 23. Sterol esters of iopanoic acid” (J Med Chem, 1982)

Assays:
[1] = Percent parent compound extracted at 24 hours from plasma using CHCl3/CH3OH.; format: ADME, cell-free; conditions: read-out: Extracted
Procedure, shortened: (§1)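 Lipid extracts from plasma, adrenal cortex and liver taken at 0.5 or 24 h after iv dosing were run on TLC beside unlabeled ester reference (iodine vapor). Eluents were petroleum ether/diethyl ether 7:2 for the cholesteryl ester and benzene/ethyl acetate 9:1 for the others, developed 14.5 cm. Plates were cut into 1-cm strips and counted; parent given as percent of extractable radioactivity.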

Rattus norvegicus [2] = test: Evaluated for distribution at 0.5 hr after intravenous administration in liver of female Sprague Dawley rats; format: ADME, organism-based; conditions: in vivo
Procedure, shortened: (§2)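 Radioiodinated compound solubilized in Tween (2–3% clear solution) and given intravenously to adult female Sprague-Dawley rats, 200–250 g; 5–30 µCi per animal, 4–5 rats per group. Killed by exsanguination under ether anesthesia; organs blotted, adrenal cortex dissected from medulla, weighed samples gamma-counted (84% efficiency). Expressed as percent administered dose per gram tissue ± SEM.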

Rattus norvegicus [3] = test: Evaluated for distribution at 0.5 hr after intravenous administration in blood of female Sprague Dawley rats; format: ADME, organism-based; conditions: in vivo; procedure, shortened: as §2
Rattus norvegicus [4] = test: Evaluated for distribution at 24 hours after intravenous administration in blood of female Sprague Dawley rats; format: ADME, organism-based; conditions: in vivo; procedure, shortened: as §2
Rattus norvegicus [5] = test: Evaluated for distribution at 24 hours after intravenous administration in thyroid of female Sprague Dawley rats; format: ADME, organism-based, Thyroid gland; conditions: in vivo; procedure, shortened: as §2
Rattus norvegicus [6] = test: Evaluated for distribution at 0.5 hr after intravenous administration in thyroid of female Sprague Dawley rats; format: ADME, organism-based, Thyroid gland; conditions: in vivo; procedure, shortened: as §2
[7] = Percent parent compound extracted at 0.5 hr from liver using CHCl3/CH3OH.; format: ADME, tissue-based; procedure, shortened: as §1
Rattus norvegicus [8] = test: Evaluated for distribution at 24 hours after intravenous administration in ovary of female Sprague Dawley rats; format: ADME, organism-based, Female gonad; conditions: in vivo; procedure, shortened: as §2
[9] = Percent lipid extracted at 0.5 hr from […] using CHCl3/CH3OH.; format: ADME, cell-free
Procedure, shortened: (§3)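 Same iv dosing of radioiodinated ester in Tween to female Sprague-Dawley rats. At 0.5 or 24 h, plasma, adrenal cortex and liver were extracted with CHCl3/CH3OH. Radioactivity in the lipid extract was counted and reported as percent of tissue radioactivity extractable, ± SE.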

Rattus norvegicus [10] = test: Evaluated for distribution at 0.5 hr after intravenous administration in ovary of female Sprague Dawley rats; format: ADME, organism-based, Female gonad; conditions: in vivo; procedure, shortened: as §2
Rattus norvegicus [11] = test: Evaluated for distribution at 24 hours after intravenous administration in adrenal cortex of female Sprague Dawley rats; format: ADME, organism-based; conditions: in vivo; procedure, shortened: as §2
[12] = Percent parent compound extracted at 24 hours from adrenal cortex using CHCl3/CH3OH.; format: ADME, tissue-based; procedure, shortened: as §1
[13] = Percent parent compound extracted at 24 hours from liver using CHCl3/CH3OH.; format: ADME, tissue-based; procedure, shortened: as §1
[14] = Percent parent compound extracted at 0.5 hr from adrenal cortex using CHCl3/CH3OH.; format: ADME, tissue-based; procedure, shortened: as §1
[15] = Percent parent compound extracted at 0.5 hr from plasma using CHCl3/CH3OH.; format: ADME, cell-free; conditions: read-out: Extracted; procedure, shortened: as §1
[16] = Percent lipid extracted at 24 hours from adrenal cortex using CHCl3/CH3OH.; format: ADME, tissue-based; procedure, shortened: as §3
[17] = Percent lipid extracted at 24 hours from plasma using CHCl3/CH3OH.; format: ADME, cell-free; procedure, shortened: as §3
[18] = Percent lipid extracted at 0.5 hr from adrenal […] using CHCl3/CH3OH.; format: ADME, tissue-based; procedure, shortened: as §3
[19] = Percent lipid extracted at 24 hr from liver using CHCl3/CH3OH.; format: ADME, tissue-based; procedure, shortened: as §3
Rattus norvegicus [20] = test: Evaluated for distribution at 24 hours after intravenous administration in liver of female Sprague Dawley rats; format: ADME, organism-based; conditions: in vivo; procedure, shortened: as §2
Rattus norvegicus [21] = test: Evaluated for distribution at 0.5 hr after intravenous administration in adrenal cortex of female Sprague Dawley rats; format: ADME, organism-based; conditions: in vivo; procedure, shortened: as §2
[22] = Percent lipid extracted at 0.5 hr from liver using CHCl3/CH3OH.; format: ADME, tissue-based; procedure, shortened: as §3

Row | Compound | remaining at 24 h [1] | Distribution (Rattus norvegicus [2]) | Distribution (Rattus norvegicus [3]) | Distribution (Rattus norvegicus [4]) | Distribution (Rattus norvegicus [5]) | Distribution (Rattus norvegicus [6]) | Extracted [7] | Distribution (Rattus norvegicus [8]) | Extracted [9] | Distribution (Rattus norvegicus [10]) | Distribution (Rattus norvegicus [11]) | Extracted [12] | Extracted [13] | Extracted [14] | remaining at 0.5 h [15] | Extracted [16] | Extracted [17] | Extracted [18] | Extracted [19] | Distribution (Rattus norvegicus [20]) | also measured
1 | CCC(Cc1c(I)cc(I)c(N)c1I)C(=O)OC1CCC2(C)C(=CCC3C2CCC2(C)C(C(C)CCCC(C)C)CCC32)C1 (stereo unspecified) | 96.1% | 4.035% | 5.191% | 0.696% | 3.571% | 0.868% | 97.8% | 24.542% | 83.4% | 5.161% | 11.029% | 96.9% | 97.8% | 96.9% | 96% | 92.1% | 85.8% | 83.1% | 91.2% | 6.59% | Distribution (Rattus norvegicus [21]): 4.9%; Extracted [22]: 87.2%
2 | CCC(Cc1c(I)cc(I)c(N)c1I)C(=O)OC1CCC2(C)C(=CCC3C2CCC2(C)C(C(C)=O)CCC32)C1 (stereo unspecified) | 44.6% | 5.214% | 1.727% | 0.039% | 156.7% | 0.945% | 89.2% | 1.085% | 86.7% | 2.126% | 4.256% | 68.2% | 69.1% | 92.1% | 91.9% | 87.3% | 60% | 89.5% | 76.1% | 0.386% | Distribution (Rattus norvegicus [21]): 23.083%; Extracted [22]: 87.6%
3 | CCC(Cc1c(I)cc(I)c(N)c1I)C(=O)OC1CCC2(C)C(=CCC3C4CCC(=O)C4(C)CCC32)C1 (stereo unspecified) | 38% | 3.612% | 1.275% | 0.085% | 143.74% | 1.392% | 61.8% | 1.205% | 63.1% | 1.886% | 3.958% | 16.8% | 42.5% | 83.4% | 64.2% | 83.4% | 64.2% | 85.5% | 61.8% | 0.108% | Distribution (Rattus norvegicus [21]): 15.38%; Extracted [22]: 81.5%
